Four compounds from ChEMBL document CHEMBL3351723, “New derivatives of lupane triterpenoids disturb breast cancer mitochondria and induce cell death” (Bioorg Med Chem, 2014) can be followed below.

Common to all, as to type: functional
Experiment [1] concerns Liver microsome. The experiment in a line: Effect on mitochondrial transmembrane potential in Wistar Han rat liver mitochondria energized with succinate assessed as mitochondrial transmembrane electropotential at 1.333 ug/mg of protein (reference value: 204.2 +/- 5.6 mV). Put shortly: (§1)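 Isolated male Wistar rat liver mitochondria (1.5 mg protein) in 125 mM sucrose, 65 mM KCl, 5 mM KH2PO4, 2.5 mM MgCl2, 5 mM HEPES pH 7.4, 30°C, with 3 μM TPP+. Compound added for 1 min, then 10 mM succinate plus 3 μM rotenone. State 3 started with ADP (83.3 nmol/mg protein). ΔΨ read with a TPP+-selective electrode and calculated by the Kamo equation without binding correction.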

Experiment [2] concerns Liver microsome. The experiment in a line: Effect on mitochondrial transmembrane potential in Wistar Han rat liver mitochondria energized with succinate assessed as mitochondrial transmembrane electropotential at 0.06 ug/mg of protein (reference value: 204.2 +/- 5.6 mV).
The subject of experiment [3] is Liver microsome. Briefly: Effect on mitochondrial transmembrane potential in Wistar Han rat liver mitochondria energized with succinate assessed as time duration of lag phase at 0.667 ug/mg of protein (reference value: 33.0 +/- 4.6 sec). Put shortly: as §1
The test system of experiment [4] is Liver microsome. Briefly: Effect on mitochondrial transmembrane potential in Wistar Han rat liver mitochondria energized with succinate assessed as ADP depolarization at 0.133 ug/mg of protein (reference value: 25.3 +/- 2.1 mV).
The test system of experiment [5] is Liver microsome. Briefly: Effect on mitochondrial transmembrane potential in Wistar Han rat liver mitochondria energized with succinate assessed as time duration of lag phase at 1.333 ug/mg of protein (reference value: 33.0 +/- 4.6 sec). Put shortly:
as §1

The subject of experiment [6] is Liver microsome. The experiment in a line: Effect on mitochondrial transmembrane potential in Wistar Han rat liver mitochondria energized with succinate assessed as ADP depolarization at 0.333 ug/mg of protein (reference value: 34.6 +/- 1.9 mV).
Experiment [7] relates to Liver microsome. The experiment in a line: Effect on mitochondrial transmembrane potential in Wistar Han rat liver mitochondria energized with succinate assessed as ADP depolarization at 0.133 ug/mg of protein (reference value: 34.6 +/- 1.9 mV).
Experiment [8] concerns Liver microsome. The experiment in a line: Effect on mitochondrial transmembrane potential in Wistar Han rat liver mitochondria energized with succinate assessed as mitochondrial transmembrane electropotential at 0.667 ug/mg of protein (reference value: 198.0 +/- 5.6 mV).
For experiment [9], the system named is Liver microsome. Briefly: Effect on mitochondrial transmembrane potential in Wistar Han rat liver mitochondria energized with succinate assessed as time duration of lag phase at 1.333 ug/mg of protein (reference value: 82.8 +/- 23.5 sec). Put shortly:
as §1

Regarding `C=C(C)[C@@H]1CC[C@]2(COC(=O)CC[n+]3ccc(N(C)C)cc3)CC[C@]3(C)[C@H](CC[C@@H]4[C@@]5(C)CC[C@H](OC(=O)CC[n+]6ccc(N(C)C)cc6)C(C)(C)[C@@H]5CC[C@]43C)[C@@H]12.[Cl-].[Cl-]`, the Activity in [1] was 199 mV; in [2], 206 mV; in experiment [4] it was 26.2 mV. The figures for the TIME in experiment [3] and in experiment [5] were 0.00894 h and 0.00983 h, respectively.

On to `C=C(C)[C@@H]1CC[C@]2(COC(=O)C[N+](C)(C)C(C)C)CC[C@]3(C)[C@H](CC[C@@H]4[C@@]5(C)CC[C@H](OC(=O)C[N+](C)(C)C(C)C)C(C)(C)[C@@H]5CC[C@]43C)[C@@H]12.[Cl-].[Cl-]`, for which the Activity in experiment [6] turned out to be 28.8 mV; in experiment [7] it was 30.3 mV.

With `C=C(C)[C@@H]1CC[C@]2(COC(=O)C(CC)[n+]3ccc(N(C)C)cc3)CC[C@]3(C)[C@H](CC[C@@H]4[C@@]5(C)CC[C@H](OC(=O)C(CC)[n+]6ccc(N(C)C)cc6)C(C)(C)[C@@H]5CC[C@]43C)[C@@H]12` (some centres undefined), in [8], the Activity was 193 mV.

Turning to `C=C(C)[C@@H]1CC[C@]2(COC(=O)C[n+]3ccc(N(C)C)cc3)CC[C@]3(C)[C@H](CC[C@@H]4[C@@]5(C)CC[C@H](OC(=O)C[n+]6ccc(N(C)C)cc6)C(C)(C)[C@@H]5CC[C@]43C)[C@@H]12.[Cl-].[Cl-]`, the TIME in experiment [9] amounted to 0.033 h.
